Laboratory results from ChEMBL document CHEMBL1149773, “Synthesis, determination of the lipophilicity, anticancer and antimicrobial properties of some fused 1,2,4-triazole derivatives” (Eur J Med Chem, 2008).
≈ marks a conversion by molar mass, not a printed value. Calls of active or inactive are those of the source. No cut-off for these calls is given here.

Legend:
Aspergillus sp. = assay: Antimicrobial activity against Aspergillus sp. at 480.6 uM by disc-diffusion method; type: functional; settings: read-out: IZ
Summary of the method: (§1)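 Kirby–Bauer disc diffusion: 5 mm paper discs soaked in compound solution in DMSO (100 or 200 µg/mL; reference drugs 200 µg/mL) and laid on inoculated Mueller-Hinton agar (bacteria) or Sabouraud agar (C. albicans, Aspergillus). DMSO discs were the control. Plates ran 24 h at 35 °C. Inhibition zone diameter was scored 0–10 mm R, 11–16 mm I, 17–25 mm S; triplicate.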

Pseudomonas aeruginosa = assay: Antimicrobial activity against Pseudomonas aeruginosa ATCC 27853 at 480.6 uM by disc-diffusion method; type: functional; settings: read-out: IZ; summary of the method: as §1
Candida albicans [1] = assay: microbe, parasite or virus in culture; settings: ATCC 10231, read-out: IZ
Proteus vulgaris = assay: Antimicrobial activity against Proteus vulgaris at 480.6 uM by disc-diffusion method; type: functional; settings: read-out: IZ; summary of the method: as §1
Klebsiella aerogenes = assay: Antimicrobial activity against Enterobacter aerogenes at 480.6 uM by disc-diffusion method; type: functional; settings: read-out: IZ; summary of the method: as §1
Escherichia coli = assay: Antimicrobial activity against Escherichia coli ATCC 25922 at 480.6 uM by disc-diffusion method; type: functional; settings: read-out: IZ; summary of the method: as §1
Streptococcus pyogenes = assay: Antimicrobial activity against Streptococcus pyogenes at 480.6 uM by disc-diffusion method; type: functional; settings: read-out: IZ; summary of the method: as §1
Candida albicans [2] = assay: Antimicrobial activity against Candida albicans ATCC 10231 after 24 hrs by microdilution assay; type: functional; settings: ATCC 10231, 24 h
Streptococcus agalactiae = assay: Antimicrobial activity against Streptococcus agalactiae at 480.6 uM by disc-diffusion method; type: functional; settings: read-out: IZ; summary of the method: as §1
Klebsiella pneumoniae = assay: Antimicrobial activity against Klebsiella pneumoniae at 480.6 uM by disc-diffusion method; type: functional; settings: read-out: IZ; summary of the method: as §1
Staphylococcus aureus = assay: Antimicrobial activity against Staphylococcus aureus ATCC 25923 at 480.6 uM by disc-diffusion method; type: functional; settings: read-out: IZ; summary of the method: as §1
[3] = tested on: Staphylococcus epidermidis; assay: Antimicrobial activity against Staphylococcus epidermidis at 480.6 uM by disc-diffusion method; type: functional; settings: read-out: IZ; summary of the method: as §1
[4] = Lipophilicity, log kw in methanol aqueous system at pH 3.5; type: physicochemical
Summary of the method: (§2)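 RP-HPLC on an octadecyl silica column (150 × 4.6 mm, 5 µm) at 22 ± 1 °C, flow 1.0 mL min⁻¹, UV detection at 254 nm. Mobile phase was methanol, acetonitrile or dioxane with water and 0.01 M phosphate buffer pH 3.5 containing 0.05 M DEA. log k_W was extrapolated to pure water by regression.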

HeLa [5] = assay: Antiproliferative activity against human HeLa cells assessed as cell viability at 100 uM by MTT assay; type: functional; settings: read-out: Activity
Summary of the method: (§3)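 Log-phase cells, kept in supplemented RPMI 1640 (HSF in DMEM/10% FBS) at 37 °C, 5% CO2, were exposed 24 h to 1, 50 or 100 µM compound from DMSO. They were washed, given 0.5 mg/mL MTT in HEPES buffer pH 7.4 for 45 min at 37 °C, and formazan was dissolved in DMSO and read at 570 nm. Values are % viability versus control from three independent measurements.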

T47D [6] = assay: Growth inhibition of human T47D cells at 29.3 uM; type: functional; settings: read-out: GI
Summary of the method: (§4)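 Vero, LS180, SiHa, T47D or primary HSF cells were seeded at 10^4 cells per mL and preincubated in microtiter plates. Compounds were added at 10 or 50 µg mL⁻¹ (printed µM equivalents depend on the compound) and incubated 72 h. End-point was BrdU labelling read spectrophotometrically on an ELISA reader. Growth inhibition is % versus untreated controls; triplicates.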

[7] = Lipophilicity, log kw in dioxane aqueous system at pH 3.5; type: physicochemical; settings: buffer; summary of the method: as §2
[8] = Growth inhibition of human LS180 cells at 146.7 uM; type: functional; settings: read-out: GI; summary of the method: as §4
[9] = Growth inhibition of human skin fibroblast at 29.3 uM; type: cell-based; settings: human skin fibroblasts, read-out: GI; summary of the method: as §4
[10] = Antiproliferative activity against human skin fibroblast assessed as cell viability at 1 uM by MTT assay; type: cell-based; settings: human skin fibroblasts, read-out: Activity; summary of the method: as §3
LS180 [11] = assay: Induction of DNA damage in human LS180 cells at 29.3 uM; type: functional, cell-based
Summary of the method: (§5)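 Cells were treated at 29.3 µM (10 µg mL⁻¹) and washed twice with PBS. DNA was isolated with lysis buffer plus proteinase K, or cells were lysed as agarose plugs. Samples ran on 1% agarose with propidium iodide at 120 V for 1.5 h at room temperature […]. Experiments were repeated three times. The comet assay was also run on T47D.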

[12] = Antiproliferative activity against human skin fibroblast assessed as cell viability at 50 uM by MTT assay; type: cell-based; settings: human skin fibroblasts, read-out: Activity
Summary of the method: (§6)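 MTT viability assay on primary human skin fibroblasts grown in DMEM with 10% FBS and penicillin/streptomycin. Compounds were dissolved in DMSO and given at 1, 50 or 100 µM for 24 h. Cells were washed in HEPES-buffered medium (pH 7.4) and then given MTT 0.5 mg mL⁻¹ for 45 min at 37 °C. Formazan was dissolved in DMSO and read at 570 nm. Viability is % of control; three independent measurements.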

T47D [13] = assay: Effect on superoxide dismutase gene expression in human T47D cells at 29.3 uM; type: functional, cell-based
Summary of the method: (§7)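 LS180 and T47D cells were incubated at 29.3 µM (10 µg mL⁻¹). SOD gene expression was visualised by electrophoresis on 1% agarose gel against an untreated control.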

[14] = Antiproliferative activity against human RPMI cells assessed as cell viability at 1 uM by MTT assay; type: functional; settings: read-out: Activity; summary of the method: as §3
HeLa [15] = assay: Antiproliferative activity against human HeLa cells assessed as cell viability at 50 uM by MTT assay; type: functional; settings: read-out: Activity; summary of the method: as §3
[16] = Growth inhibition of human LS180 cells at 29.3 uM; type: functional; settings: read-out: GI; summary of the method: as §4
Vero = assay: Induction of DNA damage in african green monkey Vero cells at 29.3 uM; type: cell-based; settings: chlorocebus sabaeus; summary of the method: as §5
LS180 [17] = assay: Effect on superoxide dismutase gene expression in human LS180 cells at 29.3 uM; type: functional, cell-based; summary of the method: as §7
[18] = Growth inhibition of african green monkey Vero cells at 29.3 uM; type: cell-based; settings: chlorocebus sabaeus, read-out: GI; summary of the method: as §4
SiHa [19] = assay: Induction of DNA damage in human SiHa cells at 29.3 uM; type: functional, cell-based; summary of the method: as §5
T47D [20] = assay: Induction of DNA damage in human T47D cells at 29.3 uM; type: functional, cell-based; summary of the method: as §5
[21] = Antiproliferative activity against human RPMI cells assessed as cell viability at 100 uM by MTT assay; type: functional; settings: read-out: Activity; summary of the method: as §3
[22] = Growth inhibition of african green monkey Vero cells at 146.7 uM; type: cell-based; settings: chlorocebus sabaeus, read-out: GI; summary of the method: as §4
[23] = Antiproliferative activity against human skin fibroblast assessed as cell viability at 100 uM by MTT assay; type: cell-based; settings: human skin fibroblasts, read-out: Activity; summary of the method: as §6
T47D [24] = assay: Growth inhibition of human T47D cells at 146.7 uM; type: functional; settings: read-out: GI; summary of the method: as §4
SiHa [25] = assay: Growth inhibition of human SiHa cells at 146.7 uM; type: functional; settings: read-out: GI; summary of the method: as §4
[26] = Lipophilicity, log kw in acetonitrile aqueous system at pH 3.5; type: physicochemical; summary of the method: as §2
HeLa [27] = assay: Antiproliferative activity against human HeLa cells assessed as cell viability at 1 uM by MTT assay; type: functional; settings: read-out: Activity; summary of the method: as §3
[28] = Antiproliferative activity against human RPMI cells assessed as cell viability at 50 uM by MTT assay; type: functional; settings: read-out: Activity; summary of the method: as §3
[29] = Growth inhibition of human skin fibroblast at 146.7 uM; type: cell-based; settings: human skin fibroblasts, read-out: GI; summary of the method: as §4
SiHa [30] = assay: Growth inhibition of human SiHa cells at 29.3 uM; type: functional; settings: read-out: GI; summary of the method: as §4

Clc1ccc(COC(Cn2ccnc2)c2ccc(Cl)cc2Cl)c(Cl)c1 (stereo not given) [MICONAZOLE] gave a zone of inhibition at 480.6 µM (Aspergillus sp.) of 0 mm, a zone of inhibition at 480.6 µM (Pseudomonas aeruginosa) of 0 mm and a zone of inhibition at 480.6 µM (Candida albicans [1]) of 17 mm. It also gave a zone of inhibition at 480.6 µM (Proteus vulgaris) of 0 mm, a zone of inhibition at 480.6 µM (Klebsiella aerogenes) of 0 mm and a zone of inhibition at 480.6 µM (Escherichia coli) of 0 mm. It also gave a zone of inhibition at 480.6 µM (Streptococcus pyogenes) of 0 mm, an MIC (Candida albicans [2]) of 37.5 µM (≈ 15.6 µg/mL) and a zone of inhibition at 480.6 µM (Streptococcus agalactiae) of 0 mm. For the same compound, the zone of inhibition at 480.6 µM (Klebsiella pneumoniae) was 0 mm, the zone of inhibition at 480.6 µM (Staphylococcus aureus) was 0 mm and the zone of inhibition at 480.6 µM [3] was 0 mm.

Cc1cc(Cl)ccc1OCc1nnc2n1CCN2c1ccccc1 gave a logKw [4] of 1.62, a viability at 100 µM (HeLa [5]) of 75.9% and an inhibition of growth at 29.3 µM (T47D [6]) of 25%. For the same compound, the logKw [7] was 1.17, the inhibition of growth at 146.7 µM [8] was 39% and the inhibition at 29.3 µM [9] was 4%. The viability at 1 µM [10] was 79.2%, the Activity (LS180 [11]) was “Active” and the viability at 50 µM [12] was 76.8%. For the same compound, the Activity (T47D [13]) was “Active”, the viability at 1 µM [14] was 112% and the viability at 50 µM (HeLa [15]) was 75.1%. For the same compound, the inhibition of growth at 29.3 µM [16] was 35%, the Activity (Vero) was “Active” and the Activity (LS180 [17]) was “Active”. For the same compound, the inhibition at 29.3 µM [18] was 20%, the Activity (SiHa [19]) was “Active” and the Activity (T47D [20]) was “Active”. For the same compound, the viability at 100 µM [21] was 108%, the inhibition at 146.7 µM [22] was 20% and the viability at 100 µM [23] was 72.5%. It also gave an inhibition of growth at 146.7 µM (T47D [24]) of 40%, an inhibition of growth at 146.7 µM (SiHa [25]) of 30% and a logKw [26] of 1.36. It also gave a viability at 1 µM (HeLa [27]) of 65.6%, a viability at 50 µM [28] of 114% and an inhibition at 146.7 µM [29] of 8%. It also gave an inhibition of growth at 29.3 µM (SiHa [30]) of 30%.
